Results from different studies.
BRD7: Bromodomain-containing protein 7 (BRD7, Homo sapiens, UniProt Q9NPI1)
VRK1: Serine/threonine-protein kinase VRK1 (VRK1, Homo sapiens, UniProt Q99986)
ALK C1156Y: ALK tyrosine kinase receptor (ALK, Homo sapiens, UniProt Q9UM73, C1156Y)
PBK: Lymphokine-activated killer T-cell-originated protein kinase (PBK, Homo sapiens, UniProt Q96KB5)
SIRT6: NAD-dependent protein deacylase sirtuin-6 (SIRT6, Homo sapiens, UniProt Q8N6T7)

Compound	target	test	system	conditions	endpoint	value
Oc1ccc(-c2nc(-c3ccncc3)c(-c3ccc(F)cc3)[nH]2)cc1	BRD7	thermal stability, DSF		10 µM	ΔTm	1.3 °C
Cn1c2c(c3ccc(Cl)c(Cl)c31)C(C#N)C(C)(C)NC2=O (stereo not drawn)	VRK1	thermal stability, DSF		10 µM	ΔTm	0.1 °C
Nc1ncnc2occ(-c3ccc(NC(=O)Nc4cc(C(F)(F)F)ccc4F)cc3)c12	ALK C1156Y	cell-free assay		20 µM	remaining signal	1.1%
Cn1c2c(c3ccc(Cl)c(Cl)c31)C(C#N)C1(CCNCC1)NC2=O (racemic)	PBK	thermal stability, DSF		10 µM	ΔTm	-0.9 °C
Cc1cc2c(cc1N1C(=O)c3cccc4c(Cl)ccc(c34)C1=O)n(C)c(=O)n2C	BRD7	thermal stability, DSF		10 µM	ΔTm	2.3 °C
Nc1nonc1-n1cc(C(=O)N/N=C/c2ccc([N+](=O)[O-])cc2)nn1	SIRT6	enzyme activity, inhibitor, fluorescence		100 µM	remaining activity	24.8%
NC(=O)c1ccc(C(=O)NOCc2cccc(Cl)c2)cc1	SIRT6	enzyme activity, inhibitor, fluorescence		100 µM	inhibition	80.2%
Cc1ccc(C(=O)Nc2ccc(CN3CCN(C)CC3)c(C(F)(F)F)c2)cc1C#Cc1cnc2cccnn12	Serine/threonine-protein kinase TNNI3K (TNNI3K, Homo sapiens, UniProt Q59H18)	cell-free assay		23.5 nM	remaining signal	50%
O=C(Nc1ccc(S(=O)(=O)N2CCC(Cl)CC2)cc1)c1ccc([N+](=O)[O-])o1	Voltage-dependent N-type calcium channel subunit alpha-1B (Cacna1b, Rattus norvegicus, UniProt Q02294)	cell-free assay		10 µM	inhibition	18%
NC(=O)c1ccc(C(=O)NOCc2ccc(Sc3ccc(N)cc3)c(C(F)(F)F)c2)cc1	SIRT6	enzyme activity, inhibitor, fluorescence		100 µM	inhibition	97.3%
Nc1nonc1-n1cc(C(=O)N/N=C/c2ccco2)nn1	SIRT6	enzyme activity, inhibitor, fluorescence		100 µM	remaining activity	40.9%
COc1ccc(Sc2ccc(CONC(=O)c3ccc(C(N)=O)cc3)cc2C(F)(F)F)cc1	SIRT6	enzyme activity, inhibitor, fluorescence		100 µM	inhibition	97.4%
Nc1nonc1-n1cc(C(=O)N/N=C/c2ccccc2C(=O)O)nn1	SIRT6	enzyme activity, inhibitor, fluorescence		100 µM	remaining activity	84.2%
Cn1c2c(c3ccc(Cl)c(Cl)c31)C(C#N)C1(CCCC1)NC2=O (stereo not drawn)	VRK1	thermal stability, DSF		10 µM	ΔTm	0 °C
NC(=O)c1ccc(C(=O)NOCc2ccc(C(=O)c3ccccc3)cc2)cc1	SIRT6	enzyme activity, inhibitor, fluorescence		100 µM	inhibition	86%
CC(C)(O)c1cn(-c2ccc(-c3cccc(S(C)(=O)=O)c3)cc2)c(C(C)(C)c2ccccc2Cl)n1	Oxysterols receptor LXR-beta (NR1H2, Homo sapiens, UniProt P55055)	reporter gene, agonist	CV-1		Emax	72%
NS(=O)(=O)c1ccc(Nc2nc(-c3ccc(F)cc3)c3ccccc3n2)cc1	BRD7	binding, competition with immobilised ligand		1 µM	remaining binding	76%

Compound	target	test	system	conditions	endpoint	value
Cn1c2c(Cl)c(Cl)ccc2c2cn[nH]c(=O)c21	PBK	thermal stability, DSF		10 µM	ΔTm	-0.3 °C
NC(=O)c1ccc(C(=O)NOCc2cccc(C(F)(F)F)c2)cc1	SIRT6	enzyme activity, inhibitor, fluorescence		100 µM	inhibition	92.1%
Nc1nonc1-n1cc(C(=O)N/N=C/c2cccc([N+](=O)[O-])c2O)nn1	SIRT6	enzyme activity, inhibitor, fluorescence		100 µM	remaining activity	41.4%
CN1CCC2(CC1)NC(=O)c1c(c3ccc(Cl)c(Cl)c3n1C)C2C#N (racemic)	PBK	thermal stability, DSF		10 µM	ΔTm	-0.2 °C
COC(=O)c1ccc(O)c(/C=N/NC(=O)c2cn(-c3nonc3N)nn2)c1	SIRT6	enzyme activity, inhibitor, fluorescence		100 µM	remaining activity	99.6%
Cn1c2c(Cl)c(Cl)ccc2c2cc[nH]c(=O)c21	PBK	thermal stability, DSF		10 µM	ΔTm	-0.6 °C
CC/C(=N\NC(=O)NCc1cccc(O)c1)c1ccc(O)c(C)c1O	ALK C1156Y	enzyme activity, inhibitor		0.1 µM	inhibition	2.3%
Cc1cccc(Sc2ccc(CONC(=O)c3ccc(C(N)=O)cc3)cc2C(F)(F)F)c1	SIRT6	enzyme activity, inhibitor, fluorescence		100 µM	inhibition	100%
Nc1nonc1-n1cc(C(=O)N/N=C/c2ccccc2Cl)nn1	SIRT6	enzyme activity, inhibitor, fluorescence		100 µM	remaining activity	22.8%
NC(=O)c1ccc(C(=O)NOCc2ccc(Sc3ccc(Cl)cc3)c(C(F)(F)F)c2)cc1	SIRT6	enzyme activity, inhibitor, fluorescence		100 µM	inhibition	95%
Nc1nonc1-n1cc(C(=O)N/N=C/c2ccc(O)c(O)c2O)nn1	SIRT6	enzyme activity, inhibitor, fluorescence		100 µM	remaining activity	51.3%
NC(=O)c1ccc(C(=O)NOCc2ccc(Cl)cc2)cc1	SIRT6	enzyme activity, inhibitor, fluorescence		100 µM	inhibition	79.5%
CCC1(CC)NC(=O)c2c(c3ccc(Cl)c(Cl)c3n2C)C1C#N (stereo not drawn)	VRK1	thermal stability, DSF		10 µM	ΔTm	0 °C
Nc1nonc1-n1cc(C(=O)N/N=C/c2cccc(O)c2O)nn1	SIRT6	enzyme activity, inhibitor, fluorescence		100 µM	remaining activity	27.2%
Cn1c2c(Cl)c(Cl)ccc2c2cc(N)[nH]c(=O)c21	VRK1	thermal stability, DSF		10 µM	ΔTm	1.3 °C
COc1cc(Cl)c(C(=O)N[C@@H](CN[C@H]2CC[C@@H](N)CC2)Cc2ccc(C#N)cc2)cc1-c1ccc(CN[C@H](C)c2ccc(C)cc2)o1	[Pyruvate dehydrogenase (acetyl-transferring)] kinase isozyme 4, mitochondrial (PDK4, Homo sapiens, UniProt Q16654)	enzyme activity, inhibitor		1 µM	remaining activity	103%
